Reference: ChEMBL document CHEMBL1152496, “N-Terminal 2,3-diaminopropionic acid (Dap) peptides as efficient methylglyoxal scavengers to inhibit advanced glycation endproduct (AGE) formation” (Bioorg Med Chem, 2009)
Where a SMILES comes first, the peptide text is derived from it. [ ]: non-standard residue; d: D form. dDap = NC[C@@H](N)C(=O)O; Dap = NC[C@H](N)C(=O)O

What was measured:
[1] = Inhibition of alpha-dicarbonyls-induced advanced glycation end product formation assessed as protection against 100 eq. MG-induced insulin degradation at 3.75 mM after 24 hrs by RP-HPLC; parameters: scale not given: the % may be the effect or the level left; conditions: 3750 µM
[2] = Inhibition of alpha-dicarbonyls-induced advanced glycation end product formation assessed as protection against MG-induced loss of bovine pancreatic RNaseA enzyme activity after 48 hrs […]; format: physicochemical; parameters: concentration or dose not given beside the values; conditions: cattle
How it was run: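 RNase A was pre-incubated with equimolar MG ± scavenger at 37 °C, pH 7.4. The glycated enzyme (10 µg/mL) was added to a methylene blue–yeast RNA solution (600 µg/mL RNA working concentration), and remaining activity was compared with control.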

[3] = Cytotoxicity in human EAhy926 cells assessed as viable cells at 1 mM after 48 hrs by MTT assay
[4] = Inhibition of alpha-dicarbonyls-induced advanced glycation end product formation assessed as protection against MG-induced chicken lysozyme degradation after 48 hrs by SDS-PAGE; format: physicochemical
How it was run: (§1)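 Protein stock (10–15 mg/mL in phosphate buffer) was incubated with MG ± scavenger at 37 °C, pH 7.4, for 48 h, then stored at −20 °C until SDS–PAGE. For RNase A, MG was equimolar to protein and scavenger was 1.1 mol per mol MG.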

[5] = Cytoprotective activity against MG-induced cytotoxicity in human EAhy926 cells assessed as viable cells at 1 mM after 48 hrs by MTT assay; conditions: EA.hy 926
[6] = Inhibition of alpha-dicarbonyls-induced advanced glycation end product formation assessed as protection against MG-induced bovine pancreatic RNaseA degradation after 48 hrs by SDS-PAGE; format: physicochemical; conditions: cattle
How it was run: as §1

[7] = Mutagenic activity in Salmonella Typhimurium at 0.1 to 10 uM after 60 hrs by Ames test in absence of human S9 fraction and in presence of MG; format: toxicity; conditions: salmonella enterica subsp. enterica serovar typhimurium, s9, 60 h
How it was run: (§2)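 Ames assay used a mix of S. typhimurium TA7001–TA7006 and, separately, TA98. Test substance (10, 1, 0.1 µM; alone or with MG; MG alone 10 µM) was incubated ± human liver S9 at 37 °C for 90 min, then in indicator medium for 60 h. Positive controls were 2-aminoanthracene, 4-nitroquinoline N-oxide and 2-nitrofluorene; solvent was the negative control. Duplicate experiments, 48 wells per point.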

[8] = Mutagenic activity in Salmonella Typhimurium TA98 at 0.1 to 10 uM after 60 hrs by Ames test in absence of human S9 fraction and in presence of MG; format: toxicity; conditions: salmonella enterica subsp. enterica serovar typhimurium, s9, 60 h
How it was run: as §2

[9] = Inhibition of alpha-dicarbonyls-induced advanced glycation end product formation assessed as protection against MG-induced human glyoxalase1 degradation after 24 hrs by […]; format: physicochemical
How it was run: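 Human glyoxalase I was incubated with MG (protein/MG 1/1) ± scavenger (1.1 or 2.2 equiv) at 37 °C, pH 7.4, for 24 h, then stored at −20 °C. Mobility shift was analysed by non-denaturing PAGE.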

[10] = Mutagenic activity in Salmonella Typhimurium TA98 at 0.1 to 10 uM after 60 hrs by Ames test in presence of human S9 fraction and MG; format: toxicity; conditions: salmonella enterica subsp. enterica serovar typhimurium, s9, 60 h
How it was run: as §2

[11] = Mutagenic activity in Salmonella Typhimurium at 0.1 to 10 uM after 60 hrs by Ames test in absence of human S9 fraction; format: toxicity; conditions: salmonella enterica subsp. enterica serovar typhimurium, s9, 60 h
How it was run: as §2

[12] = Mutagenic activity in Salmonella Typhimurium at 0.1 to 10 uM after 60 hrs by Ames test in presence of human S9 fraction; format: toxicity; conditions: salmonella enterica subsp. enterica serovar typhimurium, s9, 60 h
How it was run: as §2

[13] = Mutagenic activity in Salmonella Typhimurium TA98 at 0.1 to 10 uM after 60 hrs by Ames test in presence of human S9 fraction; format: toxicity; conditions: salmonella enterica subsp. enterica serovar typhimurium, s9, 60 h
How it was run: as §2

[14] = Inhibition of alpha-dicarbonyls-induced advanced glycation end product formation assessed as protection against MG-induced loss of human glyoxalase1 enzyme activity after 48 hrs […]; format: physicochemical; parameters: scale not given: the % may be the effect or the level left; conditions: 24 h; in the assay text read “24 hrs” for “48 hrs”
How it was run: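 Human glyoxalase I was pre-incubated with equimolar MG ± scavenger. Substrate hemithioacetal was formed from 2 mM MG and 2 mM reduced glutathione in 50 mM sodium phosphate pH 6.6 (20 min, 37 °C; ~600 µM) and equilibrated 15 min. Enzyme was then added, and S-D-lactoylglutathione formation was followed at 240 nm. One unit = 1 µmol per min.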

[15] = Mutagenic activity in Salmonella Typhimurium at 51.7 uM after 60 hrs by Ames test in presence of human S9 fraction; conditions: salmonella enterica subsp. enterica serovar typhimurium, s9, 60 h
[16] = Mutagenic activity in Salmonella Typhimurium TA98 at 51.7 uM after 60 hrs by Ames test in presence of human S9 fraction; conditions: salmonella enterica subsp. enterica serovar typhimurium, s9, 60 h
[17] = Inhibition of alpha-dicarbonyls-induced advanced glycation end product formation assessed as protection against 10 eq. MG-induced insulin degradation at 3.75 mM after 24 hrs by RP-HPLC; format: physicochemical; parameters: scale not given: the % may be the effect or the level left; conditions: 3750 µM
How it was run: (§3)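 Human insulin (34 µM) was incubated in 10 mM phosphate pH 7.4 with 0.1 M NaCl at 37 °C with MG, ± scavenger at 1.1 mol equiv relative to MG. The standard condition was MG 3.4 mM (100 equiv) with scavenger 3.75 mM for 24 h. Remaining intact insulin was quantified by C18 RP-HPLC (TFA water/acetonitrile gradient) against the insulin-alone control.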

[18] = Inhibition of alpha-dicarbonyls-induced advanced glycation end product formation assessed as protection against 5 eq. MG-induced insulin degradation at 3.75 mM after 24 hrs by RP-HPLC; format: physicochemical; parameters: scale not given: the % may be the effect or the level left; conditions: 3750 µM
How it was run: as §3

[19] = Inhibition of alpha-dicarbonyls-induced advanced glycation end product formation assessed as protection against MG-induced insulin degradation at 3.75 mM after 7 days by RP-HPLC; format: physicochemical; parameters: scale not given: the % may be the effect or the level left; conditions: 168 h, 3750 µM
How it was run: as §3

[20] = Inhibition of alpha-dicarbonyls-induced advanced glycation end product formation assessed as protection against 100 eq. MG-induced insulin degradation at 3.75 mM after 24 hrs by RP-HPLC; format: physicochemical; parameters: scale not given: the % may be the effect or the level left; conditions: 3750 µM
How it was run: as §3

[21] = Inhibition of alpha-dicarbonyls-induced advanced glycation end product formation assessed as protection against MG-induced insulin degradation at 3.75 mM after 2 days by RP-HPLC; format: physicochemical; parameters: scale not given: the % may be the effect or the level left; conditions: 48 h, 3750 µM
How it was run: as §3

[22] = Inhibition of alpha-dicarbonyls-induced advanced glycation end product formation assessed as protection against MG-induced insulin degradation at 3.75 mM after 5 days by RP-HPLC; format: physicochemical; parameters: scale not given: the % may be the effect or the level left; conditions: 120 h, 3750 µM
How it was run: as §3

Activity [1] [%] | Compound | viability at 1000 µM [3] [%] | viability at 1000 µM [5] [%] | other results
71 | CC(C)[C@H](NC(=O)[C@@H](N)CN)C(=O)O (H-[Dap]-Val-OH) | 96 | 93 | Activity [2]: 91%; Activity [4]: Active; Activity [6]: Active
74 | NC[C@@H](N)C(=O)N[C@@H](Cc1ccc(C(F)(F)F)cc1)C(=O)O |  |  | 
98 | NCC(N)C(=O)O (stereo not given) |  |  | Activity [2]: 20%
40 | NCCC(N)C(=O)O (racemic) |  |  | 
87 | CC(C)C[C@H](NC(=O)[C@@H](N)CN)C(=O)O | 78 | 69 | Activity [2]: 94%; Activity [7]: Non-toxic; Activity [8]: Non-toxic; Activity [9]: Active; Activity [4]: Active; Activity [10]: Non-toxic; Activity [11]: Non-toxic; Activity [12]: Non-toxic; Activity [13]: Non-toxic; Activity [6]: Active; Activity [14]: 96%
61 | NC[C@@H](N)C(=O)N[C@H](CC(=O)O)C(=O)O |  |  | 
69 | NC[C@H](N)C(=O)NCCC(=O)O |  |  | 
75 | CC[C@H](C)[C@H](NC(=O)[C@@H](N)CN)C(=O)O (H-[Dap]-Ile-OH) | 86 | 79 | Activity [2]: 91%
83 | CC(C)C[C@H](NC(=O)[C@H](N)CN)C(=O)O |  |  | Activity [17]: 90%; Activity [18]: 90%; Activity [19]: 88%; Activity [20]: 83%; Activity [21]: 88%; Activity [22]: 85%
66 | NC[C@@H](N)C(=O)N[C@H](Cc1ccccc1)C(=O)O |  |  | Activity [2]: 70%
71 | C[C@@H](NC(=O)[C@H](N)CN)C(=O)O (H-[dDap]-[dA]-OH) | 72 | 71 | Activity [2]: 87%
91 | CCCC[C@H](NC(=O)[C@H](N)CN)C(=O)O |  |  | 
67 | NC[C@H](N)C(=O)NCC(=O)O (H-[Dap]-Gly-OH) | 57 | 54 | Activity [2]: 86%
84 | CC(C)C[C@@H](NC(=O)[C@H](N)CN)C(=O)O |  |  | 
53 | NC[C@@H](N)C(=O)NC(Cc1ccc(F)cc1)C(=O)O (mixture of isomers) |  |  | 

Second part, the compound before the results:

Compound | Activity [1] [%] | viability at 1000 µM [3] [%] | viability at 1000 µM [5] [%] | other results
N[C@@H](CS)C(=O)O [CYSTEINE] | 69 |  |  | 
NCCC(=O)N[C@@H](Cc1cnc[nH]1)C(=O)O [CARNOSINE] | 0 | 97 | 54 | 
Cc1ncc(CO)c(CN)c1O [PYRIDOXAMINE] | 14 | 92 | 32 | 
CCCCCCCCCCCCCCCCOC(=O)[C@H](CC(C)C)NC(=O)C(N)CN (single isomer, unassigned) | 74 | 23 | 33 | 
CCCC[C@H](NC(=O)[C@@H](N)CN)C(=O)O |  | 94 | 74 | 
CC(C)C[C@@H](NC(=O)[C@@H](N)CN)C(=O)O |  | 87 | 71 | 
NC[C@H](N)C(=O)N[C@@H](Cc1ccccc1)C(=O)O |  | 78 | 67 | 
CN(C)C(=N)N=C(N)N [METFORMIN] | 11 | 84 | 53 | 
Nc1ccc2cc3ccccc3cc2c1 [2-AMINOANTHRACENE] |  |  |  | Activity [15]: Toxic; Activity [16]: Toxic
CC(C)(S)C(N)C(=O)O (racemic) [DL-PENICILLAMINE] | 69 | 86 | 61 | 
NCC(N)C(=O)O (single isomer, unassigned) [DIAMINOPROPANOIC ACID] |  | 81 | 67 | 
NCCCC[C@H](N)C(=O)O [LYSINE] | 0 |  |  | 
N=C(N)NCCC[C@H](N)C(=O)O [ARGININE] | 18 |  |  | 
NCCCC[C@H](NC(=O)[C@H](N)CN)C(=O)O |  | 81 | 43 | 
NC[C@H](N)C(=O)N1CCC[C@H]1C(=O)O (H-[Dap]-Pro-OH) | 77 |  |  | 
N=C(N)NN [PIMAGEDINE] | 85 | 94 | 75 | Activity [2]: 70%
